dFosB act: activators of mouse delta FosB homodimer; P13346; purified delta FosB, TAMRA-CDK5 oligo fluorescence polarization; percent of positive-control signal above neutral wells; activation, % at 25 µM; hit rate 0.99% among 340,000; AID 493131;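 active = mean activation above about 17%, with every replicate also reaching it, limit read from the data, passing the limit was not always enough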
Target sequence (P13346 whole entry, looked up): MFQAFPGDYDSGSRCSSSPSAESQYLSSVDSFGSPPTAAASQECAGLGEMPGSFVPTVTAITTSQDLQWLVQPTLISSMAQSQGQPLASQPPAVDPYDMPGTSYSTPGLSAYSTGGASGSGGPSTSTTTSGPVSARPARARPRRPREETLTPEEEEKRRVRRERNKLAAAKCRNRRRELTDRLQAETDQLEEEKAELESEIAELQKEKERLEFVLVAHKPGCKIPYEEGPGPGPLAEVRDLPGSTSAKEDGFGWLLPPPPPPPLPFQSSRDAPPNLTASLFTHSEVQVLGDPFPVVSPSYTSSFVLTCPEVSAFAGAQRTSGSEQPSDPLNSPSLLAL
Rtt109 HAT inh: blocks Candida albicans Rtt109/Vps75 acetyltransferase activity. purified Rtt109/Vps75, ThioGlo CoA-SH fluorescence, 4 h. inhibition, % at 34.9 µM. hit rate 0.16% among 330,000;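 active = inhibition of at least 50% in every replicate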
CAL PDZ FP-1: inhibitors of human CAL PDZ peptide binding; Q9HD26; purified CAL PDZ, TMR-peptide fluorescence polarization, 1 h; inhibition, % at 24.9 µM; hit rate 0.92% among 300,000;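 active = mean inhibition of at least 30% with at least half of replicates also reaching 30%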;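 also: 0% = DMSO neutral control and 100% = excess unlabeled competitor peptide PRC23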
CAL PDZ FP-2: human CAL PDZ-peptide interaction inhibition; purified CAL PDZ, TMR-peptide fluorescence polarization, 1 h; inhibition, % at 20 µM; hit rate 0.02% among 330,000; AID 504414;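 active = highest replicate inhibition of at least 40%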;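 also: plate controls were DMSO neutral control wells for no effect and unlabeled competitor peptide control wells for full effect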
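System: purified tagged CAL PDZ domain construct (CerCALP). Schedule: 1 h incubation at room temperature before polarization reading. Medium: 25 mM sodium phosphate pH 7.4, 150 mM NaCl, TCEP, IgG, Thesit. Read-out: percent inhibition from loss of millipolarization. Measured by: FP readout, S and P plane fluorescence. Probe or stimulus: fluorescent TMR peptide probe.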
CDK5 p35 inh: CDK5/p35 (human) kinase inhibition | Q00535+Q15078 | Recombinant CDK5/p35, ADP-Glo luminescence, 60 min | inhibition, % at 10 µM | hit rate 0.01% among 330,000 | AID 488839;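 active = highest replicate inhibition of at least 50% and at least 75% of replicates reaching 50%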;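 also: plate controls were DMSO neutral control for no effect and GW8510 at 10 µM for full effect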
DYRK1A inh: Dyrk1A (rat) kinase inhibition; ADP-Glo luminescence, NFATc1 peptide; hit rate 0.43% among 310,000; Q63470; inhibition, % at 12.5 µM; in the data active = inhibition above about 50%;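 also: plate controls were vehicle with enzyme for no effect and no enzyme for full effect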
An asterisk follows results filed as active. In the library only some 2.2% were active in any assay of this set; here they are far more common.

`COc1c(F)c(F)c(C(=O)Nc2ccc(-c3nc4ccccc4[nH]3)cc2)c(F)c1F` gave dFosB act 12, Rtt109 HAT inh -2, CAL PDZ FP-1 -4, CAL PDZ FP-2 0, CDK5 p35 inh -5 and DYRK1A inh -2.
For CCCn1nnnc1SCC(=O)N1CCCCC1 the results were dFosB act -4, Rtt109 HAT inh -14, CAL PDZ FP-1 14, CAL PDZ FP-2 -3, CDK5 p35 inh -1 and DYRK1A inh -4.
`CCCCCCCCCCCCCCCC[n+]1ccc(/C=N/O)cc1` gave dFosB act 38*, Rtt109 HAT inh -6, CAL PDZ FP-1 2, CAL PDZ FP-2 -1, CDK5 p35 inh -1 and DYRK1A inh -4.
O=C(c1cccs1)N1N=C(c2ccccc2)CC1c1ccccc1O (stereo not given) was read as dFosB act 31*, Rtt109 HAT inh 8, CAL PDZ FP-1 -2, CAL PDZ FP-2 -3, CDK5 p35 inh 1 and DYRK1A inh -2.
Screening Cc1c(-c2nc(-c3ccncc3)no2)cccc1[N+](=O)[O-] returned dFosB act 4, Rtt109 HAT inh 2, CAL PDZ FP-1 69*, CAL PDZ FP-2 -1, CDK5 p35 inh 1 and DYRK1A inh 1.
CN1CCN(c2nc(NCc3ccco3)nc(N)c2[N+](=O)[O-])CC1 was read as dFosB act -8, Rtt109 HAT inh 4, CAL PDZ FP-1 -3, CAL PDZ FP-2 -2 and CDK5 p35 inh 0.
CN(C)c1ccc(C(=O)NNC(=O)Nc2ccccc2)cc1 was read as dFosB act 7, Rtt109 HAT inh 2, CAL PDZ FP-1 -5, CAL PDZ FP-2 -1, CDK5 p35 inh 2 and DYRK1A inh -4.
`Cc1cccc(N(CC(=O)NCc2ccco2)C(=O)CCC(=O)Nc2nccs2)c1` gave dFosB act -2, Rtt109 HAT inh -2, CAL PDZ FP-2 0, CDK5 p35 inh -1 and DYRK1A inh -1.
`CC(C)/C=C1\CC/C(=C\c2ccc(N(C)C)cc2)C1=O` gave dFosB act 0, Rtt109 HAT inh 0, CAL PDZ FP-1 -6, CAL PDZ FP-2 -1, CDK5 p35 inh 1 and DYRK1A inh 2.
`COc1cccc(OCCOc2ccc(/C=C3\C(=N)N4N=C(S(C)(=O)=O)SC4=NC3=O)cc2OC)c1` gave dFosB act -29, Rtt109 HAT inh -2, CAL PDZ FP-1 55*, CAL PDZ FP-2 -5, CDK5 p35 inh 2 and DYRK1A inh -6.
Cn1nnnc1SCC(=O)Nc1ccc2c(c1)OCCO2 was read as dFosB act 6, Rtt109 HAT inh -21, CAL PDZ FP-2 -1, CDK5 p35 inh 1 and DYRK1A inh -1.
CC(=O)c1nccs1 was read as dFosB act 0, Rtt109 HAT inh -8, CAL PDZ FP-1 32*, CAL PDZ FP-2 0 and CDK5 p35 inh 0.
Cc1c(C(=O)N2CCOCC2)c(S(=O)(=O)Nc2ccc(C(C)C)cc2)c(C)n1C was read as dFosB act -9, Rtt109 HAT inh -5, CAL PDZ FP-1 48*, CAL PDZ FP-2 -1, CDK5 p35 inh 0 and DYRK1A inh 2.
For CCCCn1c(N)c(N(CC)C(=O)C2CCCC2)c(=O)[nH]c1=O the results were dFosB act 4, Rtt109 HAT inh 3, CAL PDZ FP-1 -1, CAL PDZ FP-2 0 and CDK5 p35 inh 1.
For O=C1NC(=O)C(CSc2ccccc2)(c2ccccc2)N1 (stereo not given) the results were dFosB act -3, Rtt109 HAT inh -6, CAL PDZ FP-1 42*, CAL PDZ FP-2 0, CDK5 p35 inh -4 and DYRK1A inh -2.
COc1ccc(C(=O)Nc2ccc(S(=O)(=O)Nc3nccc(C)n3)cc2)cc1OC was read as dFosB act -2, Rtt109 HAT inh 3, CAL PDZ FP-1 50*, CAL PDZ FP-2 0, CDK5 p35 inh 0 and DYRK1A inh 13.
`CC/C(=C(\c1ccc(O)cc1)c1ccc(OCCN(C)C)cc1)c1ccccc1` gave dFosB act -6, Rtt109 HAT inh 30, CAL PDZ FP-1 -2, CAL PDZ FP-2 0, CDK5 p35 inh 0 and DYRK1A inh 1.
